Laboratory results taken from ChEMBL document CHEMBL4145497, “Discovery of 2-aminothiazolyl berberine derivatives as effectively antibacterial agents toward clinically drug-resistant Gram-negative Acinetobacter baumanii” (Eur J Med Chem, 2018).
≈ marks a conversion by molar mass, not a printed value.

Tests used:
[1] = system: Saccharomyces cerevisiae; test: Antifungal activity against Saccharomyces cerevisiae ATCC 9763 by CLSI two fold serial dilution method; type: functional
[2] = Aqueous solubility of the compound in phosphate buffer at pH 7.4 after 3 hrs by UV detection assay; type: physicochemical
Outline: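 Water solubility measured at physiological pH, with berberine as the control.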

[3] = system: Staphylococcus aureus; test: Antibacterial activity against Staphylococcus aureus ATCC 25923 after 18 to 24 hrs by CLSI two fold serial dilution method; type: functional
[4] = system: Candida albicans; test: Antifungal activity against Candida albicans ATCC 76615 by CLSI two fold serial dilution method; type: functional
[5] = system: Cyberlindnera jadinii; test: Antifungal activity against Candida utilis ATCC 9950 by CLSI two fold serial dilution method; type: functional; conditions: Williopsis jadinii
[6] = system: Micrococcus luteus; test: Antibacterial activity against Micrococcus luteus ATCC 4698 after 18 to 24 hrs by CLSI two fold serial dilution method; type: functional
[7] = system: Candida parapsilosis; test: Antifungal activity against Candida parapsilosis ATCC 22019 by CLSI two fold serial dilution method; type: functional; conditions: Lodderomyces parapsilosis
[8] = system: Bacillus subtilis; test: Antibacterial activity against Bacillus subtilis ATCC 21216 after 18 to 24 hrs by CLSI two fold serial dilution method; type: functional
[9] = system: Pseudomonas aeruginosa; test: Antibacterial activity against Pseudomonas aeruginosa ATCC 27853 after 18 to 24 hrs by CLSI two fold serial dilution method; type: functional
[10] = system: Aspergillus flavus; test: Antifungal activity against Aspergillus flavus ATCC 204304 by CLSI two fold serial dilution method; type: functional
[11] = system: Pichia norvegensis; test: Antifungal activity against Candida mycoderma ATCC 96918 by CLSI two fold serial dilution method; type: functional
[12] = system: Escherichia coli; test: Antibacterial activity against Escherichia coli DH52 after 18 to 24 hrs by CLSI two fold serial dilution method; type: functional

Row | Structure (SMILES) | MIC [1] | solubility at 3 h [2] | MIC [3] | MIC [4] | MIC [5] | MIC [6] | MIC [7] | MIC [8] | MIC [9] | MIC [10] | MIC [11] | MIC [12]
1 | COc1cc(/C=N/Nc2nccs2)c2c(c1OCc1ccc([N+](=O)[O-])cc1)CN1CCc3cc4c(cc3C1C2)OCO4 (stereo not drawn) | 440 µM (≈ 258 µg/mL) | 0.374 to 3.19 mg/mL (≈ 0.639 to 5.45 mM) | 110 µM (≈ 64.4 µg/mL) | 220 µM (≈ 129 µg/mL) | 440 µM (≈ 258 µg/mL) | 220 µM (≈ 129 µg/mL) | 7 µM (≈ 4.1 µg/mL) | 110 µM (≈ 64.4 µg/mL) | 50 µM (≈ 29.3 µg/mL) | 870 µM (≈ 510 µg/mL) | 220 µM (≈ 129 µg/mL) | 440 µM (≈ 258 µg/mL)
2 | CCOc1c(OC)cc(/C=N/Nc2nccs2)c2c1CN1CCc3cc4c(cc3C1C2)OCO4 (stereo not drawn) | 1070 µM (≈ 512 µg/mL) | 10.2 mg/mL (≈ 21.3 mM) | 70 µM (≈ 33.5 µg/mL) | 70 µM (≈ 33.5 µg/mL) | 540 µM (≈ 258 µg/mL) | 530 µM (≈ 254 µg/mL) | 30 µM (≈ 14.4 µg/mL) | 530 µM (≈ 254 µg/mL) | 70 µM (≈ 33.5 µg/mL) | 540 µM (≈ 258 µg/mL) | 540 µM (≈ 258 µg/mL) | 70 µM (≈ 33.5 µg/mL)
3 | COc1cc(/C=N/Nc2nccs2)c2c(c1OCc1ccc(Cl)c(Cl)c1)CN1CCc3cc4c(cc3C1C2)OCO4 (stereo not drawn) | 840 µM (≈ 512 µg/mL) | 0.374 to 3.19 mg/mL (≈ 0.614 to 5.23 mM) | 110 µM (≈ 67 µg/mL) | 420 µM (≈ 256 µg/mL) | 420 µM (≈ 256 µg/mL) | 420 µM (≈ 256 µg/mL) | 110 µM (≈ 67 µg/mL) | 210 µM (≈ 128 µg/mL) | 110 µM (≈ 67 µg/mL) | 420 µM (≈ 256 µg/mL) | 210 µM (≈ 128 µg/mL) | 110 µM (≈ 67 µg/mL)
4 | COc1cc(/C=N/Nc2nccs2)c2c(c1OCCO)CN1CCc3cc4c(cc3C1C2)OCO4 (stereo not drawn) | 520 µM (≈ 257 µg/mL) | 7.02 to 10.2 mg/mL (≈ 14.2 to 20.6 mM) | 130 µM (≈ 64.3 µg/mL) | 260 µM (≈ 129 µg/mL) | 520 µM (≈ 257 µg/mL) | 260 µM (≈ 129 µg/mL) | 30 µM (≈ 14.8 µg/mL) | 260 µM (≈ 129 µg/mL) | 130 µM (≈ 64.3 µg/mL) | 1040 µM (≈ 514 µg/mL) | 520 µM (≈ 257 µg/mL) | 130 µM (≈ 64.3 µg/mL)
5 | CCCCOc1c(OC)cc(/C=N/Nc2nccs2)c2c1CN1CCc3cc4c(cc3C1C2)OCO4 (stereo not drawn) | 510 µM (≈ 258 µg/mL) | 7.02 to 10.2 mg/mL (≈ 13.9 to 20.1 mM) | 60 µM (≈ 30.4 µg/mL) | 250 µM (≈ 127 µg/mL) | 250 µM (≈ 127 µg/mL) | 250 µM (≈ 127 µg/mL) | 8 µM (≈ 4.05 µg/mL) | 250 µM (≈ 127 µg/mL) | 250 µM (≈ 127 µg/mL) | 510 µM (≈ 258 µg/mL) | 250 µM (≈ 127 µg/mL) | 60 µM (≈ 30.4 µg/mL)
6 | COc1cc(/C=N/Nc2nccs2)c2c(c1OCC#N)CN1CCc3cc4c(cc3C1C2)OCO4 (stereo not drawn) | 1050 µM (≈ 514 µg/mL) | 7.02 to 10.2 mg/mL (≈ 14.3 to 20.8 mM) | 130 µM (≈ 63.6 µg/mL) | 70 µM (≈ 34.3 µg/mL) | 520 µM (≈ 255 µg/mL) | 260 µM (≈ 127 µg/mL) | 20 µM (≈ 9.79 µg/mL) | 260 µM (≈ 127 µg/mL) | 260 µM (≈ 127 µg/mL) | 1050 µM (≈ 514 µg/mL) | 130 µM (≈ 63.6 µg/mL) | 260 µM (≈ 127 µg/mL)

Now from value to compound:

Row | MIC [1] | solubility at 3 h [2] | MIC [3] | MIC [4] | MIC [5] | MIC [6] | MIC [7] | MIC [8] | MIC [9] | MIC [10] | MIC [11] | MIC [12] | Structure (SMILES)
7 | 920 µM (≈ 514 µg/mL) | 0.374 to 3.19 mg/mL (≈ 0.669 to 5.71 mM) | 60 µM (≈ 33.5 µg/mL) | 230 µM (≈ 128 µg/mL) | 460 µM (≈ 257 µg/mL) | 230 µM (≈ 128 µg/mL) | 230 µM (≈ 128 µg/mL) | 460 µM (≈ 257 µg/mL) | 460 µM (≈ 257 µg/mL) | 920 µM (≈ 514 µg/mL) | 460 µM (≈ 257 µg/mL) | 230 µM (≈ 128 µg/mL) | COc1cc(/C=N/Nc2nccs2)c2c(c1OCc1ccccc1F)CN1CCc3cc4c(cc3C1C2)OCO4 (stereo not drawn)
8 | 950 µM (≈ 514 µg/mL) | 0.374 to 3.19 mg/mL (≈ 0.692 to 5.9 mM) | 240 µM (≈ 130 µg/mL) | 470 µM (≈ 254 µg/mL) | 470 µM (≈ 254 µg/mL) | 240 µM (≈ 130 µg/mL) | 60 µM (≈ 32.4 µg/mL) | 470 µM (≈ 254 µg/mL) | 240 µM (≈ 130 µg/mL) | 950 µM (≈ 514 µg/mL) | 60 µM (≈ 32.4 µg/mL) | 950 µM (≈ 514 µg/mL) | COc1cc(/C=N/Nc2nccs2)c2c(c1OCc1ccccc1)CN1CCc3cc4c(cc3C1C2)OCO4 (stereo not drawn)
9 | 890 µM (≈ 512 µg/mL) | 0.374 to 3.19 mg/mL (≈ 0.65 to 5.55 mM) | 110 µM (≈ 63.3 µg/mL) | 450 µM (≈ 259 µg/mL) | 450 µM (≈ 259 µg/mL) | 890 µM (≈ 512 µg/mL) | 110 µM (≈ 63.3 µg/mL) | 220 µM (≈ 127 µg/mL) | 450 µM (≈ 259 µg/mL) | 890 µM (≈ 512 µg/mL) | 110 µM (≈ 63.3 µg/mL) | 450 µM (≈ 259 µg/mL) | COc1cc(/C=N/Nc2nccs2)c2c(c1OCc1ccccc1Cl)CN1CCc3cc4c(cc3C1C2)OCO4 (stereo not drawn)
